How the values were obtained:
Rattus norvegicus [1] = test: Increase in lipase level in rat serum at 10 mg/kg/day administered for 16 days (reference value: 100 +/- 39%); assay type: functional
Outline: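 Male Sprague-Dawley rats dosed orally at 10 mg/kg/day in 1% CMC for 16 days. Serum lipase was measured with a commercial serum lipase kit. Expressed as percent of vehicle control, N = 8.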

Rattus norvegicus [2] = test: Decrease in lipase level in rat liver at 10 mg/kg/day administered for 16 days (reference value: 100 +/- 39%); assay type: functional; set-up: scale not given: the % may be the effect or the level left
Rattus norvegicus [3] = test: Effect on food intake in rat at 5 mg/kg/day measured during second week (reference value: 23.4 +/- 1.8 gms); assay type: ADME, organism-based; details: in vivo
Outline: (§1)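 Male rats dosed orally at 1, 5, 10 or 50 mg/kg/day in 1% CMC. Average food intake in grams per rat per week measured over a 2-week period, first and second weeks reported separately. N = 8, Student's t test against the 1% CMC control.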

Rattus norvegicus [4] = test: Effect on food intake in rat at 10 mg/kg/day measured during second week (reference value: 23.4 +/- 1.8 gms); assay type: ADME, organism-based; details: in vivo; outline: as §1
Rattus norvegicus [5] = test: Effect on kidney weight in rat at 5 mg/kg/day administered for 16 days measured 24 hrs after last drug dosage relative to total body weight (reference value: 0.92 +/- 0.04%); assay type: ADME, organism-based; details: in vivo
Rattus norvegicus [6] = test: Effect on spleen weight in rat at 1 mg/kg/day administered for 16 days measured 24 hrs after last drug dosage relative to total body weight (reference value: 0.55 +/- 0.12%); assay type: ADME, organism-based; details: in vivo
Rattus norvegicus [7] = test: Effect on brain weight in rat at 10 mg/kg/day administered for 16 days measured 24 hrs after last drug dosage relative to total body weight (reference value: 0.67 +/- 0.05%); assay type: ADME, organism-based; details: in vivo
Rattus norvegicus [8] = test: Effect on vas deferens and epididymis weight in rat at 50 mg/kg/day administered for 16 days measured 24 hrs after last drug dosage relative to total body weight (reference value: 0.22 +/- 0.04%); assay type: ADME, organism-based; details: in vivo
Rattus norvegicus [9] = test: Effect on testes weight in rat at 1 mg/kg/day administered for 16 days measured 24 hrs after last drug dosage relative to total body weight (reference value: 1.08 +/- 0.08%); assay type: ADME, organism-based, Testis; details: in vivo
Rattus norvegicus [10] = test: Effect on testes weight in rat at 10 mg/kg/day administered for 16 days measured 24 hrs after last drug dosage relative to total body weight (reference value: 1.08 to 1.10%); assay type: ADME, organism-based, Testis; details: in vivo
Rattus norvegicus [11] = test: Hypocholesterolemic activity in rat assessed as [14C]palmitic acid level in liver at 10 mg/kg/day administered for 1 week measured after 22 hrs on day 7 by scintillation counting analysis (reference value: 8.06 +/- 1.33%); assay type: functional
Outline: (§2)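 Male Sprague-Dawley rats on lab chow dosed orally once daily for 1 week at 10 mg/kg/day, suspended in 1% CMC, or given vehicle alone. On day 7, 5 μCi [1-14C]palmitic acid given orally. Killed after 22 hr; organs made into 10% water homogenates. Aliquots of 0.1 cc of homogenate, urine, blood or feces were digested and scintillation counted. Output is % of dose per tissue, N = 6.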

Rattus norvegicus [12] = test: Hypocholesterolemic activity in rat assessed as [14C]palmitic acid level in brain at 10 mg/kg/day administered for 1 week measured after 22 hrs on day 7 by scintillation counting analysis (reference value: 0.07 +/- 0.04%); assay type: functional; outline: as §2
Rattus norvegicus [13] = test: Hypocholesterolemic activity in rat assessed as [14C]palmitic acid level in testes at 10 mg/kg/day administered for 1 week measured after 22 hrs on day 7 by scintillation counting analysis (reference value: 0.22 +/- 0.10%); assay type: functional, Testis; outline: as §2
Rattus norvegicus [14] = test: Hypocholesterolemic activity in rat assessed as [14C]palmitic acid level in chyme at 10 mg/kg/day administered for 1 week measured after 22 hrs on day 7 by scintillation counting analysis (reference value: 0.41+/- 0.17%); assay type: functional; outline: as §2
Rattus norvegicus [15] = test: Hypocholesterolemic activity in rat assessed as [14C]palmitic acid level in large intestine at 10 mg/kg/day administered for 1 week measured after 22 hrs on day 7 by scintillation counting analysis (reference value: 3.46 +/- 1.25%); assay type: functional; outline: as §2
Rattus norvegicus [16] = test: Hypocholesterolemic activity in rat assessed as [14C]palmitic acid level in urine at 10 mg/kg/day administered for 1 week measured after 22 hrs on day 7 by scintillation counting analysis (reference value: 3.31 +/- 1.37%); assay type: functional; outline: as §2
Rattus norvegicus [17] = test: Hypocholesterolemic activity in rat assessed as [14C]cholesterol level in brain at 10 mg/kg/day administered for 1 week measured after 22 hrs on day 7 by scintillation counting analysis (reference value: 0.12 +/- 0.04%); assay type: functional
Outline: (§3)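 Male rats were dosed orally for 1 week (10 mg/kg/day) or with 1% CMC. On day 7 they received 5 μCi [4-14C]cholesterol orally and were killed after 22 hr. Organs were homogenized (10% in water); 0.1-cc aliquots of homogenate, urine, blood or feces were digested with Protosol. Samples were counted in toluene/Triton X-100 (2:1) scintillant with 0.4% PPO and 0.01% POPOP. Results are % of dose per tissue, N = 6.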

Rattus norvegicus [18] = test: Hypocholesterolemic activity in rat assessed as [14C]cholesterol level in testes at 10 mg/kg/day administered for 1 week measured after 22 hrs on day 7 by scintillation counting analysis (reference value: 0.24 +/- 0.17%); assay type: functional, Testis; outline: as §3
[19] = Toxicity in ip dosed CF1 mouse assessed as animal death; assay type: organism-based; details: in vivo
Outline: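 Male CF1 mice given active propanones ip over 10 mg to 6 g/kg where solubility allowed; deaths recorded to estimate LD50.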

Rattus norvegicus [20] = test: Uterotrophic activity in ovariectomized Sprague-Dawley rat assessed as uterine weight administered for 3 days (reference value: 100 +/- 27%); assay type: organism-based, Uterus; details: in vivo, 72 h
Rattus norvegicus [21] = test: Effect on body weight in rat at 1 mg/kg/day administered for 16 days measured on day 7 (reference value: 173 +/- 12 gms); assay type: ADME, organism-based; details: in vivo, 384 h
Outline: (§4)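 Male Sprague-Dawley rats with chow and water ad libitum. Compound suspended in 1% CMC-water and given orally by intubation needle at 11:00 a.m., 1, 5, 10 or 50 mg/kg/day, for 16 days. Body weight (g) recorded on days 0, 7 and 16. N = 8.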

Rattus norvegicus [22] = test: Effect on body weight in rat at 1 mg/kg/day administered for 16 days measured on day 16 (reference value: 233 +/- 16 gms); assay type: ADME, organism-based; details: in vivo, 384 h; outline: as §4
Rattus norvegicus [23] = test: Hypocholesterolemic activity in Sprague-Dawley rat assessed as serum cholesterol level at 50 mg/kg/day, po administered via intubation measured on day 4 by Liebermann-Burchard reaction (reference value: 100 +/- 7%); assay type: functional
Rattus norvegicus [24] = test: Hypocholesterolemic activity in rat assessed as [14C]cholesterol level in blood at 10 mg/kg/day administered for 1 week measured after 22 hrs on day 7 by scintillation counting analysis (reference value: 0.01 +/- 0.01%); assay type: functional; outline: as §3
Rattus norvegicus [25] = test: Effect on protein content in rat liver at 10 mg/kg/day administered for 16 days (reference value: 100 +/- 6%); assay type: ADME, organism-based; details: in vivo, 384 h
Rattus norvegicus [26] = test: Effect on glycogen content in rat liver at 10 mg/kg/day administered for 16 days (reference value: 100 +/- 24%); assay type: ADME, organism-based; details: in vivo, 384 h
Rattus norvegicus [27] = test: Effect on lipid content in rat liver at 10 mg/kg/day administered for 16 days (reference value: 100 +/- 16%); assay type: ADME, organism-based; details: in vivo, 384 h
Rattus norvegicus [28] = test: Hypocholesterolemic activity in rat assessed as [14C]cholesterol recover at 10 mg/kg/day administered for 1 week measured after 22 hrs on day 7 by scintillation counting analysis (reference value: 99.11%); assay type: functional; outline: as §3

SMILES: Cc1ccc(OCC(=O)COc2ccc(C)cc2)cc1
- Activity (Rattus norvegicus [1]): 222%
- Activity (Rattus norvegicus [2]): 68%
- Activity (Rattus norvegicus [3]): 28.8 g
- Activity (Rattus norvegicus [4]): 28.6 g
- Activity (Rattus norvegicus [5]): 0.88%
- Activity (Rattus norvegicus [6]): 0.43%
- Activity (Rattus norvegicus [7]): 0.71%
- Activity (Rattus norvegicus [8]): 0.25%
- Activity (Rattus norvegicus [9]): 1.12%
- Activity (Rattus norvegicus [10]): 1.13%
- Activity (Rattus norvegicus [11]): 9.26%
- Activity (Rattus norvegicus [12]): 0.08%
- Activity (Rattus norvegicus [13]): 0.25%
- Activity (Rattus norvegicus [14]): 2%
- Activity (Rattus norvegicus [15]): 9.91%
- Activity (Rattus norvegicus [16]): 1.82%
- Activity (Rattus norvegicus [17]): 0.16%
- Activity (Rattus norvegicus [18]): 0.33%
- LD50 [19]: 1500 mg/kg
- Activity (Rattus norvegicus [20]): 82%
- Activity (Rattus norvegicus [21]): 166 g
- Activity (Rattus norvegicus [22]): 234 g
- Activity (Rattus norvegicus [23]): 86%
- Activity (Rattus norvegicus [24]): 0.01%
- Activity (Rattus norvegicus [25]): 102%
- Activity (Rattus norvegicus [26]): 118%
- Activity (Rattus norvegicus [27]): 88%
- Activity (Rattus norvegicus [28]): 99.94%
